Laboratory results from publication PMC3631442 (ACS chemical biology, 2013).
Values belong to the molecule of their own block, whether it stands above or below them. No end group written: not given here. *: point of attachment. Biotin = O=C1N[C@H]2[C@H](CS[C@H]2CCCCC(=O)*)N1; PEG4 = NCCOCCOCCOCCOCCC(=O)O

Assays:
Bfl-1 [1] = target: T1, Bfl-1 (Homo sapiens, UniProt Q16548); test: Bio-layer interferometry; format: binding
T1 sequence (Q16548 1-151 limits assumed): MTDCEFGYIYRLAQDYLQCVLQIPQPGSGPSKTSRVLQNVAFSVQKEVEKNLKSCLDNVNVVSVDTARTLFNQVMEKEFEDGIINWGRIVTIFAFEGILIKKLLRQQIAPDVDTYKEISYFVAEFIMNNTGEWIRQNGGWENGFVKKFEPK
Summary of the method: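 Biotinylated 23-residue test peptide (free N-terminus, amidated C-terminus), at 0.1 mg/ml, loaded on streptavidin biosensors to ~0.42 response units. Protein at 2–3 concentrations (30–250 nM) associated for 10 min, then dissociated for 60 min in 20 mM phosphate, 50 mM NaCl, 0.1% BSA, pH 7.5. Off-rate upper bound taken from signal fluctuation over 1000 s. Association phase fit for kon and Rmax.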

Bcl-w [2] = target: T2, Bcl-w (Homo sapiens, UniProt Q92843); test: Fluorescence polarization competition with fluoresceinated Bim BH3; format: binding
T2 sequence (Q92843 1-193): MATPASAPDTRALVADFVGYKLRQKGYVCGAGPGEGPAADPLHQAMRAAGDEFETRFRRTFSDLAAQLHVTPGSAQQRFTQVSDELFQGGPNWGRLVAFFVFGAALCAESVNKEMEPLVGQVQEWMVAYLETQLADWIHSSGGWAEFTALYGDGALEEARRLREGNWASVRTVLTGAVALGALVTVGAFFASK

Mcl-1 [3] = target: Mcl-1 (Homo sapiens, UniProt Q07820); test: as above; format: binding
Bcl-w [4] = target: Bcl-w (UniProt Q92843); test: fluorescence polarisation
Bfl-1 [5] = target: T3, Bfl-1; test: fluorescence polarisation
T3 sequence (Q16548 whole entry, species assumed, looked up): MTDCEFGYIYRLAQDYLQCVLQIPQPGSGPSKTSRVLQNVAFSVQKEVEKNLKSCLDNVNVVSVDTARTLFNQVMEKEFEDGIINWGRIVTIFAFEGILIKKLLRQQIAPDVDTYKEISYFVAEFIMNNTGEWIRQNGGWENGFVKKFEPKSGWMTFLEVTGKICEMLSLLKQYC

[6] = target: 18-residue fluoresceinated Bim BH3 peptide (human); test: fluorescence polarisation
Bfl-1 [7] = target: T1, Bfl-1; test: Fluorescence polarization competition with fluoresceinated Bim BH3; format: binding
Bcl-2 [8] = target: Bcl-2 (Homo sapiens, UniProt P10415); test: as above; format: binding
Bcl-xL [9] = target: Bcl-xL (Homo sapiens, UniProt Q07817); test: as above; format: binding
[10] = target: Puma BH3 BH3 (Homo sapiens) (UniProt Q9BXH1); conditions: cited from earlier work
[11] = target: Bid BH3 BH3 (Homo sapiens) (UniProt P55957); conditions: cited from earlier work
Bcl-xL [12] = target: T4, Bcl-xL (UniProt Q07817-1 1-233); test: fluorescence polarisation
Bcl-w [13] = target: T5, Bcl-w (UniProt Q92843 1-193); test: fluorescence polarisation
Mcl-1 [14] = target: T6, Mcl-1 (UniProt Q07820 1-350); test: fluorescence polarisation
Bcl-2 [15] = target: T7, Bcl-2 (UniProt P10415 1-239); test: fluorescence polarisation
Bfl-1 [16] = target: T3, Bfl-1; test: fluorescence polarisation; remark: listed apart in the source
Bcl-w [17] = target: T5, Bcl-w; test: fluorescence polarisation; remark: listed apart in the source
Bcl-2 [18] = target: T7, Bcl-2; test: fluorescence polarisation; remark: listed apart in the source
Bcl-xL [19] = target: T4, Bcl-xL; test: BLI
Mcl-1 [20] = target: T6, Mcl-1; test: BLI

T7 sequence (P10415 whole entry): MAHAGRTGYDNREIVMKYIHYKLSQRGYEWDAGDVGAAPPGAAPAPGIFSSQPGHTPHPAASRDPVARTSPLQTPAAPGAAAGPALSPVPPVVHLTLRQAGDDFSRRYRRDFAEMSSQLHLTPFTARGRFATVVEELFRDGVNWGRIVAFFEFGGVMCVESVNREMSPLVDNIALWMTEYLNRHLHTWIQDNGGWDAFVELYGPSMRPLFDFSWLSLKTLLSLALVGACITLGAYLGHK
T4 sequence (Q07817 whole entry): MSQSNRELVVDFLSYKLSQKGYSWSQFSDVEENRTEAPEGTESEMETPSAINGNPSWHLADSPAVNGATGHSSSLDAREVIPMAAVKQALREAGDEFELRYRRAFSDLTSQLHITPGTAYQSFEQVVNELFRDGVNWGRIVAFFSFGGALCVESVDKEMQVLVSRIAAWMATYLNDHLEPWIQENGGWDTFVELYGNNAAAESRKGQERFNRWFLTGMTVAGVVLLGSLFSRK
Mcl-1 (Homo sapiens, UniProt Q07820), sequence (Q07820 whole entry): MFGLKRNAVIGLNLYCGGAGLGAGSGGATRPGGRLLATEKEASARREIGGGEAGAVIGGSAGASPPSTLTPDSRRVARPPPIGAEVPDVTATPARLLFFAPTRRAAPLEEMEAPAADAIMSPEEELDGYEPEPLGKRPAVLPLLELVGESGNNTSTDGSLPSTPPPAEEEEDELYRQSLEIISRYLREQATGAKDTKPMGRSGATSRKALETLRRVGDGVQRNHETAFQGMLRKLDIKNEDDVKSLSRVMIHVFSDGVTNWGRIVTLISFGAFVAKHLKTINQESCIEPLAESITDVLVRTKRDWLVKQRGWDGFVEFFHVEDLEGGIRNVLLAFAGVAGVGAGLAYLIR
T6 sequence (Q07820 whole entry): as above
Puma BH3 BH3 (Homo sapiens), sequence (Q9BXH1 130-155): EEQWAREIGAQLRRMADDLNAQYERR
Bcl-2 (Homo sapiens, UniProt P10415), sequence (P10415 whole entry): as the sequence (P10415 whole entry) above
Bcl-xL (Homo sapiens, UniProt Q07817), sequence (Q07817 whole entry): as the sequence (Q07817 whole entry) above
Bid BH3 BH3 (Homo sapiens), sequence (P55957 79-104): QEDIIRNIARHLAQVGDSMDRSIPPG

Molecule: Bim_D3fK with E3gV (peptide)
- fold weakening of binding against Bim D3fK (Bcl-w [4]): 2.5 fold
- fold increase in binding against Bim D3fK (Bfl-1 [5]): 2 fold

Molecule: Bfl-1 (domain or fragment)
- Kd [6]: 4 nM

Molecule: Bfl-1 (from UniProt Q16548)
- Kd [10]: 50 nM
- Kd [11]: 50 nM

Molecule: Ac-RPEIWIAQGLRRIGDTWNAYYAR-NH2 [FW1 (unlabeled, 23 residues)]
- Ki (Bcl-xL [12]): 20 nM
- Ki (Bcl-w [13]): 298 nM
- Ki (Mcl-1 [14]): 0.2 nM
- Ki (Bcl-2 [15]): 31 nM

Molecule: Ac-RPEIWLAQYLRRLGDQINAYYAR-NH2 [FD1]
- Ki (Bcl-xL [12]): 5 nM
- Ki (Bcl-w [13]): 12 nM
- Ki (Mcl-1 [14]): 0.1 nM
- Ki (Bcl-2 [15]): 7 nM
- Ki (Bfl-1 [16]): 0.7 nM

Molecule: Ac-RPEIWIAQELRRAGDVLNAYYAR-NH2 [FA1 (unlabeled, 23 residues)]
- Ki (Bcl-xL [12]): 8 nM
- Ki (Bcl-2 [15]): 313 nM

Molecule: Ac-IWIAQELRRIGDEFNAYY-NH2 (also: fluoresceinated, site not given here) [18-residue fluoresceinated Bim BH3 peptide]
- Kd (Bcl-w [17]): 15 nM
- Kd (Bcl-2 [18]): 5 nM

B1: Biotinylated FA1 (peptide)
peptide: {Biotin-PEG4}-RPEIWIAQELRRAGDVLNAYYAR-NH2
SMILES: CC[C@H](C)[C@H](NC(=O)[C@H](Cc1c[nH]c2ccccc12)NC(=O)[C@@H](NC(=O)[C@H](CCC(=O)O)NC(=O)[C@@H]1CCCN1C(=O)[C@H](CCCNC(=N)N)NC(=O)CCOCCOCCOCCOCCNC(=O)CCCC[C@@H]1SC[C@@H]2NC(=O)N[C@@H]21)[C@@H](C)CC)C(=O)N[C@@H](C)C(=O)N[C@@H](CCC(N)=O)C(=O)N[C@@H](CCC(=O)O)C(=O)N[C@@H](CC(C)C)C(=O)N[C@@H](CCCNC(=N)N)C(=O)N[C@@H](CCCNC(=N)N)C(=O)N[C@@H](C)C(=O)NCC(=O)N[C@@H](CC(=O)O)C(=O)N[C@H](C(=O)N[C@@H](CC(C)C)C(=O)N[C@@H](CC(N)=O)C(=O)N[C@@H](C)C(=O)N[C@@H](Cc1ccc(O)cc1)C(=O)N[C@@H](Cc1ccc(O)cc1)C(=O)N[C@@H](C)C(=O)N[C@@H](CCCNC(=N)N)C(N)=O)C(C)C
- Kd (Bcl-xL [19]): ~33 nM
- Kd (Mcl-1 [20]): ~6 nM

Molecule: H-RPEIWMAQVLRRFGDLLNAYYAR-OH [FD2]
- Ki (Bcl-xL [12]): 18 nM
- Ki (Bcl-w [13]): 104 nM
- Ki (Bcl-2 [15]): 223 nM
- Ki (Bfl-1 [16]): 3.8 nM

Continued, values first:

- Kd (Bfl-1 [1]): ≤ 0.3 nM
- koff (Bfl-1 [1]; pH 7.5, read-out: upper limit on koff, dissociation of Bfl-1 from surface-bound peptide): ≤ 1.5e-05 s⁻¹
- Ki (Bcl-w [2]): 2 ± 1 nM
- Ki (Mcl-1 [3]): 1 ± 0.1 nM
Molecule: Ac-RPEIWIAQELRRAGDVLNAYYAR-NH2 [FA1]

- Ki (Bfl-1 [7]): 0.7 ± 0.2 nM
Molecule: Ac-RPEIWLAQYLRRLGDQINAYYAR-NH2 [FD1]

- Ki (Bfl-1 [7]): 3.8 ± 0.7 nM
- specificity for Bfl-1 over Bcl-xL, Bcl-2 and Bcl-w (Bfl-1 [7]; from competition FP Ki values): 4-60 fold
- Ki (Mcl-1 [3]): 1 ± 0.1 nM
Molecule: RPEIWMAQVLRRFGDLLNAYYAR [FD2]

- Ki (Bcl-2 [8]): 20 to 30 nM
- Ki (Bcl-xL [9]): 20 to 30 nM
- fold lower Ki for Bfl-1 compared to Bcl-w (Bfl-1 [7]; from competition FP Ki values): ~ 37 fold
Molecule: Ac-RPEIWIAQGLRRIGDTWNAYYAR-NH2 [FW1]
